Results reported in ChEMBL document CHEMBL3352466 (J Med Chem, 2014).
The source made the active and inactive calls. The rule behind the calls is not given here.

How the values were obtained:
[1] = tested on: Mus musculus; test: Toxicity in BALB/c mouse assessed as allergic reactions at 30 to 300 mg/kg, ip administered as single dose measured after 15 days; format: organism-based; parameters: dose 30-300 mg/kg, route intraperitoneal; conditions: in vivo, 360 h
Method in brief: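 Male BALB/c mice, 8 weeks old, randomized into six groups (n = 10): single i.p. dose of 0 (vehicle), 30, 100, 200 or 300 mg/kg on day zero, or untreated normal control. Monitored for anaphylactic/allergic responses and body weight; at end, liver, lung, kidney and spleen formalin-fixed, paraffin-embedded, H&E-stained and graded histopathologically for lesions.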

[2] = tested on: A549; test: Induction of apoptosis in human A549 cells assessed as necrosis cells level at 100 nM after 48 hrs by Annexin V-FITC/propidium iodide double staining based FACS method (reference value: 0.9%); format: functional
Method in brief: (§1)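 A549 cells given vehicle or 100 nM for 24 or 48 h, trypsinized, washed in ice-cold PBS, labelled with annexin V-FITC and propidium iodide 15 min at room temperature in the dark, then analysed by flow cytometry.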

[3] = tested on: A549; test: Activation of p53 pathways in human A549 cells assessed as increase in BAX protein expression at 100 nM after 2 to 24 hrs by Western blot method; format: functional, cell-based
Method in brief: (§2)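 Whole-cell lysates from A-549 cells given 100 nM or vehicle for the indicated hours; apoptosis-related proteins detected by Western blotting.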

[4] = target: Serine-protein kinase ATM (Homo sapiens) (UniProt Q13315); test: Induction of ATM activation in human A549 cells assessed as Chk1 phosphorylation at 100 nM after 0.5 to 4 hrs by Western blot method; format: cell-based
Method in brief: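 A-549 cells exposed to 100 nM for the indicated times; whole-cell extracts immunoblotted with phospho-specific antibodies (p-ATM, p-ATR, p-Chk1, p-Chk2, p-H2AX, p-p53), with pan antibody to each protein and β-actin as loading controls.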

[5] = tested on: Mus musculus; test: Toxicity in human HCT116 cells xenografted nu/nu mouse assessed as overt signs of symptoms at 5 mg/kg, iv qd for 7 days and then intraperitoneally once every day to the end; format: organism-based, HCT-116; parameters: dose 5 mg/kg, route intravenous; conditions: in vivo, 168 h
Method in brief: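 HCT116 xenografts were grown to about 200 mm3, then mice were randomized into groups (n = 8). Dosing was i.v. for 7 days, then i.p. once daily to the end. Vehicle was saline with 5% DMSO and 5% cremophor. Tumor growth and body weight were measured three times per week, and groups were compared by Student's t-test.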

[6] = tested on: A549; test: Induction of cell cycle arrest in human A549 cells assessed as accumulation at sub-G1 phase at 30 to 300 nM after 24 hrs by propidium iodide staining based flow cytometry; format: functional
Method in brief: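 A-549 cells treated with 0, 30, 100 or 300 nM for 24 h, fixed in ice-cold 70% EtOH, stained with propidium iodide; phase populations calculated from ploidy by flow cytometry.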

[7] = tested on: A549; test: Activation of p53 pathways in human A549 cells assessed as increase in PUMA protein expression at 100 nM after 2 to 24 hrs by Western blot method; format: functional, cell-based; method in brief: as §2
[8] = Toxicity in BALB/c mouse at 30 to 300 mg/kg, ip administered as single dose measured after 15 days; format: organism-based; parameters: dose 30-300 mg/kg, route intraperitoneal; conditions: in vivo
Method in brief: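 Acute toxicity in 8-week-old male BALB/c mice, with 10 mice per group, after one i.p. injection on day zero of vehicle or 30, 100, 200 or 300 mg/kg. An uninjected group served as normal control. Body weight and allergic or anaphylactic signs were monitored. At the end, liver, lung, kidney and spleen were formalin-fixed, paraffin-embedded, H&E-stained, and graded histopathologically for lesions.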

[9] = tested on: A549; test: Inhibition of topoisomerase 2beta protein expression in human A549 cells at 100 nM after 24 hrs by Western blot method; format: functional, cell-based
Method in brief: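 A-549 cells given vehicle or 100 nM for indicated hours; whole-cell lysates blotted for Topo I, Topo IIα, Topo IIβ, with β-actin loading control.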

[10] = tested on: A549; test: Induction of apoptosis in human A549 cells assessed as early apoptosis cells level at 100 nM after 48 hrs by Annexin V-FITC/propidium iodide double staining based FACS method (reference value: 0.6%); format: functional; method in brief: as §1
[11] = tested on: HCT-116; test: Antitumor activity against human HCT116 cells xenografted in nu/nu mouse assessed as tumor regression at 5 mg/kg, iv qd for 7 days and then intraperitoneally once every day to the end; format: functional, organism-based; parameters: dose 5 mg/kg
Method in brief: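 HCT116 colorectal xenografts grown to about 200 mm3, mice randomized into four groups (n = 8): vehicle, 5 or 10 mg/kg QD (i.v. for 7 days, then i.p. daily to end), or 100 mg/kg QWK. Vehicle saline with 5% DMSO and 5% cremophor. Tumour growth and body weight measured three times weekly; complete regression counted; Student's t-test.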

Chain of Serine-protein kinase ATM (Homo sapiens) (Q13315 whole entry): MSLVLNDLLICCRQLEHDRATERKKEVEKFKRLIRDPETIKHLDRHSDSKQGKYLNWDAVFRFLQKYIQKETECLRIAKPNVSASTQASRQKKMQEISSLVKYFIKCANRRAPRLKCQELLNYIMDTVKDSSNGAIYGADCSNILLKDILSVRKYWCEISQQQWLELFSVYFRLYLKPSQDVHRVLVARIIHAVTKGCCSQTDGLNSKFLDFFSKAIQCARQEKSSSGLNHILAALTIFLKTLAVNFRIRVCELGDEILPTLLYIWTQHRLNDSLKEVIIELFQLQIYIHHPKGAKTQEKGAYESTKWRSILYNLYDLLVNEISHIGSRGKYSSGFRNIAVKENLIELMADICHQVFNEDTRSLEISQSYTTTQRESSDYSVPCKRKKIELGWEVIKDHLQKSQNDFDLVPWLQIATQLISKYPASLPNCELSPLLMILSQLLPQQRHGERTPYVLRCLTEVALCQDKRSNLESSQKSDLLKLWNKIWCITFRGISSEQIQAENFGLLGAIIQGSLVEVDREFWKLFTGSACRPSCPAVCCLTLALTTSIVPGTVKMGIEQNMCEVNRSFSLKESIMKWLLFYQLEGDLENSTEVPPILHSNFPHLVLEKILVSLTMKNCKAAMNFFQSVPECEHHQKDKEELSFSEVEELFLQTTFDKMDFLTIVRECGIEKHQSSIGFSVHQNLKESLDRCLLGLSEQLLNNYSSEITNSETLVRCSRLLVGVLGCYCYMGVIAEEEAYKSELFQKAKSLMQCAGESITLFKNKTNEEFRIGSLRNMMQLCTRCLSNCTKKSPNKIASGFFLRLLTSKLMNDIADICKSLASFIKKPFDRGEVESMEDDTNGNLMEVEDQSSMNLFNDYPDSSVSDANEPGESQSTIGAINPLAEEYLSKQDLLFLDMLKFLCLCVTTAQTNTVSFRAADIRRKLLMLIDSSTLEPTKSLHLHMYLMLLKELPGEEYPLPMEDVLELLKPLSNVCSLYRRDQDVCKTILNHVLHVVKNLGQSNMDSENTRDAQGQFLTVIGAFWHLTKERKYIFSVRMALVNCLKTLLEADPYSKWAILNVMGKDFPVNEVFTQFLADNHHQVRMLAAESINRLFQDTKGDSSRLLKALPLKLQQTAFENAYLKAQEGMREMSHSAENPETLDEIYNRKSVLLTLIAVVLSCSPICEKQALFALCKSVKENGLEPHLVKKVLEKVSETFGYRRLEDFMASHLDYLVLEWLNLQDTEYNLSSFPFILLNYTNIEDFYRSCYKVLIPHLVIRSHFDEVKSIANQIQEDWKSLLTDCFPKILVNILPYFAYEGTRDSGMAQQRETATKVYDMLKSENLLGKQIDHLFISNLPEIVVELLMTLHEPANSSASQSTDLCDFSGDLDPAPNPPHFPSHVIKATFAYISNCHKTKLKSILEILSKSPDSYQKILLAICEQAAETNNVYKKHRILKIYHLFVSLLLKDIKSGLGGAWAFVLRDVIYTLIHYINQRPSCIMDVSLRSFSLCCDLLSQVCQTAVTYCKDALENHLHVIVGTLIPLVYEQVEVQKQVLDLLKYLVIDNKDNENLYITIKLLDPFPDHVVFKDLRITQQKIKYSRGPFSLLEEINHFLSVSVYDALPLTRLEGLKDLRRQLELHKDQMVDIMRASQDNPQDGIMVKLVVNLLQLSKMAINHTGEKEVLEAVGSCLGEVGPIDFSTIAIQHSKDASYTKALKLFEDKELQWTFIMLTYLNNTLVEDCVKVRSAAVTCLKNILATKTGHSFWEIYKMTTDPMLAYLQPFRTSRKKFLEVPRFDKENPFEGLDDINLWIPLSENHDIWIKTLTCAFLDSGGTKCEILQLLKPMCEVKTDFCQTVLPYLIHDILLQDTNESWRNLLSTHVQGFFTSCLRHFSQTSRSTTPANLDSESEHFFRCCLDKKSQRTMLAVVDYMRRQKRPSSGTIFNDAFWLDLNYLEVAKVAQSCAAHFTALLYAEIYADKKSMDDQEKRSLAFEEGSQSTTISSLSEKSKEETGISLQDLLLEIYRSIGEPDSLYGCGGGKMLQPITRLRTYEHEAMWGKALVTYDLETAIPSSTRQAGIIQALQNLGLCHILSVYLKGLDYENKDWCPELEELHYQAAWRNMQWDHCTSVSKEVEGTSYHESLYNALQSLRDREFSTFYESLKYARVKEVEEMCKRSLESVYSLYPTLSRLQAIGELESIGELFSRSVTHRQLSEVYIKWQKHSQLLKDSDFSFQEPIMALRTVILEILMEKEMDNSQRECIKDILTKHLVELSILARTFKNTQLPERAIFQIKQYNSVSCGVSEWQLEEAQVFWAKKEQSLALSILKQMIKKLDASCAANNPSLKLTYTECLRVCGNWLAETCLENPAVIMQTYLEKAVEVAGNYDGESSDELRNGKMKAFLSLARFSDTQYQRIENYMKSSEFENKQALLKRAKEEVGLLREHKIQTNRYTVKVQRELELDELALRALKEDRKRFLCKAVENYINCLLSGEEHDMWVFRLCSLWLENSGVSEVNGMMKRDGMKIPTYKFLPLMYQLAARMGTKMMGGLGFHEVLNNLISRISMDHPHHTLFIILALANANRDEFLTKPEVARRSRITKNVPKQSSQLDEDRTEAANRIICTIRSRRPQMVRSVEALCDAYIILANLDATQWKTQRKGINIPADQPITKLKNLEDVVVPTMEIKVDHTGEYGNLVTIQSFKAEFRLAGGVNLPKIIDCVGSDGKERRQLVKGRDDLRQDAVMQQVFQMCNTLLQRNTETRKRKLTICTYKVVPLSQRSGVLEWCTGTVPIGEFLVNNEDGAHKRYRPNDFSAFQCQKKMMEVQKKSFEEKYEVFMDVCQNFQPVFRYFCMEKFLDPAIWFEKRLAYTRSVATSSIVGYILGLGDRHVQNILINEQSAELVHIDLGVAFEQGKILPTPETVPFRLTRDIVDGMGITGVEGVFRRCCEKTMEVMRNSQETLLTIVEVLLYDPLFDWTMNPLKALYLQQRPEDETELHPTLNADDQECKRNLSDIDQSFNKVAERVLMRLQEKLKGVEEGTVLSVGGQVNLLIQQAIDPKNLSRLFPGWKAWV

With `CC[C@@]1(OC(=O)CN/C(Cc2ccc(OC)cc2)=N/S(=O)(=O)c2ccc(C)cc2)C(=O)OCc2c1cc1n(c2=O)Cc2cc3ccccc3nc2-1` the Activity [1] was “Non-toxic”, the Activity [2] was 9.1% and the Activity [3] was “Active”. The Activity [4] was “Active”, the Activity [5] was “Non-toxic” and the Activity [6] was “Active”. For the same compound, the Activity [7] was “Active”, the MTD at 360 h [8] was 300 mg/kg and the inhibition [9] was “Active”. For the same compound, the Activity [10] was 1.6% and the inhibition [11] was “Active”.
